Published values gathered from unrelated publications.
Each line is one published result; the experiments were not run side by side.
Organism: Severe acute respiratory syndrome coronavirus 2

SMILES	read-out	action	cell line	time	IC50
CN1[C@@H]2CC[C@H]1C[C@@H](OC(c1ccccc1)c1ccc(Cl)cc1)C2 (stereo partly shown)	cytopathic effect		Vero C1008	72 h	8.9 µM
CN1CCN(C2=Nc3ccccc3Oc3ccc(Cl)cc32)CC1	viral replication	inhibitor	Vero C1008		11.5 µM
Nc1nc(S[C@@H]2O[C@H](CO)[C@H](O)[C@H](O)[C@H]2O)[nH]c(=S)c1C(=O)Nc1ccccc1	viral replication		Vero C1008	72 h	18.5 µM
CCCCCOc1ccc(-c2ccc(-c3ccc(C(=O)N[C@H]4C[C@@H](O)[C@@H](O)NC(=O)[C@@H]5[C@@H](O)[C@@H](C)CN5C(=O)[C@H]([C@@H](C)O)NC(=O)[C@H]([C@H](O)[C@@H](O)c5ccc(O)cc5)NC(=O)[C@@H]5C[C@@H](O)CN5C(=O)[C@H]([C@@H](C)O)NC4=O)cc3)cc2)cc1	viral replication	inhibitor	Vero	24 h	5.4 µg/mL
CC(C)/N=c1\cc2n(-c3ccc(Cl)cc3)c3ccccc3nc-2cc1Nc1ccc(Cl)cc1	viral replication	inhibitor	Huh-7		0.085 µM
C=C1C(=O)[C@@]23[C@H](O)C[C@@H]4C(C)(C)C(=O)CC[C@@]4(C)[C@@H]2CC[C@@H]1[C@H]3O	viral replication	inhibitor	Calu-3	40 h	2.9 µM
COc1ccc(CCN(C)CCCC(C#N)(c2ccc(OC)c(OC)c2)C(C)C)cc1OC (stereo not shown)	viral replication	inhibitor	Huh-7		0.534 µM
NC(=O)c1ncn([C@@H]2O[C@H](CO)[C@@H](O)[C@H]2O)n1	viral replication	inhibitor	Vero C1008		> 10 µM
CCCN(CCC)CCc1ccc(OC)c(OCCc2ccccc2)c1	viral replication		Vero C1008		3.89 µM
CCCCCCCCC=CCCCCCCCC(=O)NCCO	viral replication	inhibitor	Huh-7		> 2 µM
CN(C)CCCN1c2ccccc2Sc2ccc(Cl)cc21	viral replication	inhibitor	Vero C1008		3.14 µM
CCN(CC)CCCC(C)Nc1c2ccc(Cl)cc2nc2ccc(OC)cc12 (stereo not shown)	viral replication		Calu-3		> 50 µM
COc1ccc(NC(=O)c2c(N)nc(S[C@@H]3O[C@H](COC(C)=O)[C@@H](OC(C)=O)[C@H](OC(C)=O)[C@H]3OC(C)=O)[nH]c2=S)cc1	viral replication		Vero C1008	72 h	169 µM
CCN(CC)CCOc1ccc(C(O)(Cc2ccc(Cl)cc2)c2ccc(C)cc2)cc1 (stereo not shown)	viral replication	inhibitor	Vero C1008		4.68 µM
CN(Cc1cc(Br)cc(Br)c1N)C1CCCCC1	viral replication		Vero C1008		2.82 µM
CNc1ccc2oc(C[C@H]3O[C@@]4(CC[C@H]3C)O[C@H]([C@H](C)C(=O)c3ccc[nH]3)[C@H](C)C[C@H]4C)nc2c1C(=O)O	viral replication	inhibitor	Calu-3	40 h	1.55 µM
COc1ccc2c(c1)[C@]13CCCC[C@@H]1[C@H](C2)N(C)CC3	viral replication	inhibitor	A549-ACE2		4.17 µM
COc1cc(Nc2c(C#N)cnc3cc(OCCCN4CCN(C)CC4)c(OC)cc23)c(Cl)cc1Cl	viral replication	inhibitor	Huh-7		0.02 µM
CC(=O)[C@H]1CC[C@H]2[C@@H]3CCC4=CC(=O)CC[C@]4(C)[C@H]3CC[C@]12C	viral replication		Vero C1008		9.33 µM
CC[C@@H]1C[C@]1(NC(=O)[C@@H]1C[C@@H]2CN1C(=O)[C@H](C(C)(C)C)NC(=O)OCC(C)(C)CCCCc1cccc3c1CN(C3)C(=O)O2)C(=O)NS(=O)(=O)C1CC1	viral replication		HEK-293T		3 µM
CC(CN1c2ccccc2Sc2ccccc21)N(C)C (stereo not shown)	viral replication	inhibitor	A549-ACE2		0.575 µM
C[C@@H]1O[C@@H](O[C@H]2C[C@@H](O)[C@]3(CO)[C@H]4[C@H](O)C[C@]5(C)[C@@H](C6=CC(=O)OC6)CC[C@]5(O)[C@@H]4CC[C@]3(O)C2)[C@H](O)[C@H](O)[C@H]1O	viral replication	inhibitor	Vero C1008		0.03 µM
